Experimental data as given in ChEMBL document CHEMBL4138183, “Diselaginellin B, an Unusual Dimeric Molecule from Selaginella pulvinata, Inhibited Metastasis and Induced Apoptosis of SMMC-7721 Human Hepatocellular Carcinoma Cells” (J Nat Prod, 2017).
Active and inactive are the calls of the source. The rule behind the calls is not given here.

Columns and labels:
[1] = test system: SMMC-7721; assay: Cytotoxicity against human SMMC7721 cells assessed as reduction in cell viability after 48 hrs by MTT assay; type: functional, cell-based; settings: SMMC-7721, 48 h
How it was run: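 MTT viability: 5 × 10^4 cells/well seeded, cultured overnight, treated with graded concentrations 48 h; MTT (5 mg/mL stock) added 4 h, formazan dissolved in DMSO, absorbance read at 490 nm.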

[2] = test system: SMMC-7721; assay: Induction of apoptosis in human SMMC7721 cells after 48 hrs by Annexin-V-FITC/propidium iodide staining based flow cytometric method; type: functional, cell-based
[3] = test system: SMMC-7721; assay: Cell cycle arrest in human SMMC7721 cells assessed as increase in G1 population at 2.5 to 5 uM after 48 hrs by propidium iodide staining based flow cytometric method; type: functional
How it was run: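 Cells exposed 48 h to 2.5 or 5 μM, PBS-washed, fixed in 70% ethanol at 4 °C overnight, centrifuged, RNase treated 37 °C 30 min, then PI stained 30 min in dark; G1/S/G2 distribution by flow cytometry; means ± SD, n = 3.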

[4] = test system: SMMC-7721; assay: Induction of apoptosis in human SMMC7721 cells assessed as live cells at 2.5 uM after 48 hrs by Annexin-V-FITC/propidium iodide staining based flow cytometric method (reference value: 95.75%); type: functional
[5] = test system: SMMC-7721; assay: Induction of apoptosis in human SMMC7721 cells assessed as early apoptotic cells at 2.5 uM after 48 hrs by Annexin-V-FITC/propidium iodide staining based flow cytometric method (reference value: 2.27%); type: functional
[6] = test system: SMMC-7721; assay: Induction of apoptosis in human SMMC7721 cells assessed as late apoptotic cells at 2.5 uM after 48 hrs by Annexin-V-FITC/propidium iodide staining based flow cytometric method (reference value: 1.17%); type: functional
[7] = test system: SMMC-7721; assay: Induction of apoptosis in human SMMC7721 cells assessed as necrotic cells at 2.5 uM after 48 hrs by Annexin-V-FITC/propidium iodide staining based flow cytometric method (reference value: 0.82%); type: functional
[8] = test system: SMMC-7721; assay: Induction of apoptosis in human SMMC7721 cells assessed as live cells at 5 uM after 48 hrs by Annexin-V-FITC/propidium iodide staining based flow cytometric method (reference value: 95.75%); type: functional
[9] = test system: SMMC-7721; assay: Induction of apoptosis in human SMMC7721 cells assessed as early apoptotic cells at 5 uM after 48 hrs by Annexin-V-FITC/propidium iodide staining based flow cytometric method (reference value: 2.27%); type: functional
[10] = test system: SMMC-7721; assay: Induction of apoptosis in human SMMC7721 cells assessed as late apoptotic cells at 5 uM after 48 hrs by Annexin-V-FITC/propidium iodide staining based flow cytometric method (reference value: 1.17%); type: functional
[11] = test system: SMMC-7721; assay: Induction of apoptosis in human SMMC7721 cells assessed as necrotic cells at 5 uM after 48 hrs by Annexin-V-FITC/propidium iodide staining based flow cytometric method (reference value: 0.82%); type: functional
[12] = test system: SMMC-7721; assay: Induction of apoptosis in human SMMC7721 cells assessed as live cells at 10 uM after 48 hrs by Annexin-V-FITC/propidium iodide staining based flow cytometric method (reference value: 95.75%); type: functional
[13] = test system: SMMC-7721; assay: Induction of apoptosis in human SMMC7721 cells assessed as early apoptotic cells at 10 uM after 48 hrs by Annexin-V-FITC/propidium iodide staining based flow cytometric method (reference value: 2.27%); type: functional
[14] = test system: SMMC-7721; assay: Induction of apoptosis in human SMMC7721 cells assessed as late apoptotic cells at 10 uM after 48 hrs by Annexin-V-FITC/propidium iodide staining based flow cytometric method (reference value: 1.17%); type: functional
[15] = test system: SMMC-7721; assay: Induction of apoptosis in human SMMC7721 cells assessed as necrotic cells at 10 uM after 48 hrs by Annexin-V-FITC/propidium iodide staining based flow cytometric method (reference value: 0.82%); type: functional
[16] = test system: SMMC-7721; assay: Antimetastatic activity against human SMMC7721 cells assessed as reduction in cell invasion at 0.5 uM after 48 hrs using crystal violet staining by matrigel based fluorescence microscopic analysis relative to control; type: functional
How it was run: (§1)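 Transwell invasion: filter (8 μm pore) coated with matrigel for 2 h at 37 °C; 2 × 10^4 cells seeded in serum-free RPMI on upper surface with test agent 48 h; 10% FBS medium in lower chamber. Non-invaded cells swabbed off; invaded cells crystal violet stained, counted in five random fields by fluorescence microscopy. Paclitaxel 100 nM positive control; means ± SD, n = 3.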

[17] = test system: SMMC-7721; assay: Antimetastatic activity against human SMMC7721 cells assessed as reduction in cell invasion at 1 uM after 48 hrs using crystal violet staining by matrigel based fluorescence microscopic analysis relative to control; type: functional; how it was run: as §1
[18] = test system: SMMC-7721; assay: Antimetastatic activity against human SMMC7721 cells assessed as reduction in cell invasion at 2 uM after 48 hrs using crystal violet staining by matrigel based fluorescence microscopic analysis relative to control; type: functional; how it was run: as §1
[19] = test system: SMMC-7721; assay: Antimetastatic activity against human SMMC7721 cells assessed as reduction in cell migration at 0.5 to 2 uM after 48 hrs by crystal violet staining based fluorescence microscopic analysis; type: functional
How it was run: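 Migration through uncoated Transwell filter (8 μm pore): 2 × 10^4 cells in serum-free RPMI on upper side, treated 0.5, 1 or 2 μM for 48 h; lower chamber 10% FBS medium. Upper-surface cells removed by swab; underside cells crystal violet stained and scored in five random fields under fluorescence microscope. Paclitaxel 100 nM positive control; n = 3.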

[20] = test system: SMMC-7721; assay: Down regulation of COX1 mRNA expression in human SMMC7721 cells at 8 uM by RT-qPCR analysis; type: functional, cell-based
How it was run: (§2)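 Cells exposed to 8 μM; target mRNA quantified by RT-qPCR normalized to actin; means ± SD, n = 3.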

[21] = test system: SMMC-7721; assay: Down regulation of COX2 mRNA expression in human SMMC7721 cells at 8 uM by RT-qPCR analysis; type: functional, cell-based; how it was run: as §2
[22] = test system: SMMC-7721; assay: Down regulation of NNMT mRNA expression in human SMMC7721 cells at 8 uM by RT-qPCR analysis; type: functional, cell-based; how it was run: as §2
[23] = test system: SMMC-7721; assay: Down regulation of TSPAN8 mRNA expression in human SMMC7721 cells at 8 uM by RT-qPCR analysis; type: functional, cell-based; how it was run: as §2
[24] = test system: SMMC-7721; assay: Down regulation of CEACAM7 mRNA expression in human SMMC7721 cells at 8 uM by RT-qPCR analysis; type: functional, cell-based; how it was run: as §2
[25] = test system: SMMC-7721; assay: Down regulation of MAGP2 mRNA expression in human SMMC7721 cells at 8 uM by RT-qPCR analysis; type: functional, cell-based; how it was run: as §2
[26] = test system: SMMC-7721; assay: Upregulation of DLD mRNA expression in human SMMC7721 cells at 8 uM by RT-qPCR analysis; type: functional, cell-based; how it was run: as §2

O=C1C=CC(=C(c2ccc(O)cc2)c2c(-c3ccc(O)cc3)ccc(CO)c2C#Cc2ccc(OCc3ccc(-c4ccc(O)cc4)c(C(=C4C=CC(=O)C=C4)c4ccc(O)cc4)c3C#Cc3ccc(O)cc3)cc2)C=C1
IC50 [1]: 9 µM
Activity [2]: Dose-dependent effect
Activity [3]: Active
Activity [4]: 82.58%
Activity [5]: 5.4%
Activity [6]: 11.13%
Activity [7]: 0.89%
Activity [8]: 58.59%
Activity [9]: 7.57%
Activity [10]: 32.3%
Activity [11]: 1.54%
Activity [12]: 47.83%
Activity [13]: 21.22%
Activity [14]: 29.8%
Activity [15]: 1.15%
fold change (FC) [16]: 0.53
fold change (FC) [17]: 0.42
fold change (FC) [18]: 0.39
Activity [19]: Active
Activity [20]: Active
Activity [21]: Active
Activity [22]: Active
Activity [23]: Active
Activity [24]: Active
Activity [25]: Active
Activity [26]: Active
